Measurements reported in ChEMBL document CHEMBL4196182, “Hexaricins, Pradimicin-like Polyketides from a Marine Sediment-Derived Streptosporangium sp. and Their Antioxidant Effects” (J Nat Prod, 2018).

Legend:
Type in all cases: functional
[1] = Antioxidant activity assessed as superoxide anion radical scavenging activity incubated for 20 mins measured every 30 secs for 5 mins in presence of pyrogallol
[2] = Antioxidant activity assessed as DPPH radical scavenging activity incubated for 30 mins by UV/visible spectrophotometric analysis
Method in brief: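 Test samples in MeOH at 1.875−120 μg/mL reacted with DPPH in MeOH (negative control DPPH 0.1 mM). Absorbance read at 517 nm; scavenging % computed against the DPPH-only control, correcting for sample absorbance without DPPH. EC50 is the concentration giving 50% scavenging. Independent repeats at least three times, reported as mean ± standard deviation.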

[3] = Antioxidant activity assessed as hydroxyl radical scavenging activity incubated for 10 mins in presence of salicylic acid
Method in brief: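 Modified Smirnoff method. Equal volumes of sample in MeOH, FeSO4 (6 mM) and ethanolic salicylic acid (6 mM), then H2O2 (6 mM), giving final sample levels of 0.2−1 mg/mL. Held 10 min at room temperature, then read at 510 nm. Scavenging % uses blanks with and without H2O2 against the negative control. EC50 taken at 50% scavenging. Repeated at least three times, mean ± standard deviation.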

COc1c2c(c(O)c3c1[C@H](O)Cc1cc(CC(C)=O)c(C(=O)O)c(O)c1-3)C(=O)c1cccc(O)c1C2=O
EC50 [1]: 681 µM | EC50 [2]: 25 µM | EC50 [3]: 840 µM

COc1c2c(c(O)c3c1C(=O)c1c(O)cccc1C3=O)-c1c(cc3c(c1O)C(=O)OC(C)(O)C3)CC2 (centres undefined)
EC50 [1]: 83 µM | EC50 [2]: 2.9 µM | EC50 [3]: 619 µM

CCC(=O)O[C@@H]1Cc2cc3c(c(O)c2-c2c(O)c4c(c(OC)c21)C(=O)c1c(O)cccc1C4=O)C(=O)O[C@H](C)C3
EC50 [1]: 754 µM | EC50 [2]: 30 µM | EC50 [3]: 831 µM

COc1c2c(c(O)c3c1[C@H](O)Cc1cc4c(c(O)c1-3)C(=O)O[C@H](C)C4)C(=O)c1cccc(O)c1C2=O
EC50 [1]: 589 µM | EC50 [2]: 21 µM | EC50 [3]: 723 µM

COc1c2c(c(O)c3c1C(=O)c1c(O)cccc1C3=O)-c1c(cc3c(c1O)C(=O)OC(C)(OC)C3)CC2 (centres undefined)
EC50 [1]: 139 µM | EC50 [2]: 2.7 µM | EC50 [3]: 519 µM

COc1c2c(c(O)c3c1[C@H](OC(=O)C(C)C)Cc1cc4c(c(O)c1-3)C(=O)O[C@H](C)C4)C(=O)c1cccc(O)c1C2=O
EC50 [1]: 746 µM | EC50 [2]: 30 µM | EC50 [3]: 804 µM

COc1c2c(c(O)c3c1C(=O)c1c(O)cccc1C3=O)-c1c(cc3c(c1O)C(=O)O[C@H](C)C3)CC2
EC50 [1]: 1100 µM | EC50 [2]: 42 µM | EC50 [3]: 1530 µM

CC(C)(C)c1cc(O)ccc1O [E319]
EC50 [1]: 482 µM | EC50 [2]: 10 µM | EC50 [3]: 1920 µM
